Data from ChEMBL document CHEMBL1157319, “Altenuene derivatives from an unidentified freshwater fungus in the family Tubeufiaceae” (2006).
Calls of active or inactive are those of the source. The rule behind the calls is not given here.

Columns and labels:
Fusarium verticillioides = assay: Antifungal activity against Fusarium verticillioides NRRL 25457 at 200 ug/disk by disk diffusion method; assay type: functional, organism-based
Aspergillus flavus = assay: Antifungal activity against Aspergillus flavus NRRL 6541 at 200 ug/disk by disk diffusion method; assay type: functional, organism-based
Candida albicans = assay: Antifungal activity against Candida albicans ATCC 14053 at 200 ug/disk by disk diffusion method; assay type: functional, organism-based
Staphylococcus aureus = assay: Antibacterial activity against Staphylococcus aureus ATCC 29213 at 100 ug/disk by disk diffusion method; assay type: functional; conditions: for zone of inhibition at 100 µg/disc: read-out: IZ
How it was run: (§1)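 Paper disks each loaded with 100 µg of test material; gentamicin sulfate at 25 µg/disk served as the positive standard. Read-out was the diameter of the inhibition zone in mm. The same panel also included Escherichia coli ATCC 25922.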

Bacillus subtilis = assay: Antibacterial activity against Bacillus subtilis ATCC 6051 at 100 ug/disk by disk diffusion method; assay type: functional; conditions: for zone of inhibition at 100 µg/disc: read-out: IZ; how it was run: as §1

SMILES: COc1cc(O)c2c(c1)[C@H]1C[C@H](O)[C@@H](O)C[C@]1(C)OC2=O
- Activity (Fusarium verticillioides): inactive
- Activity (Aspergillus flavus): inactive
- Activity (Candida albicans): inactive
- Activity (Staphylococcus aureus): inactive
- Activity (Bacillus subtilis): inactive

SMILES: COc1cc(O)c2c(c1)C1=CC(=O)[C@@H](O)C[C@]1(C)OC2=O [DEHYDROALTENUENE B]
- Activity (Fusarium verticillioides): inactive
- Activity (Aspergillus flavus): inactive
- Activity (Candida albicans): inactive
- zone of inhibition at 100 µg/disc (Staphylococcus aureus): 14 mm
- zone of inhibition at 100 µg/disc (Bacillus subtilis): 20 mm

SMILES: COc1cc(O)c2c(c1)C1=C[C@@H](O)[C@H](O)C[C@]1(C)OC2=O [ISOALTENUENE]
- zone of inhibition at 100 µg/disc (Bacillus subtilis): 30 mm

SMILES: COc1cc(O)c2c(c1)C1=CC(=O)[C@H](O)C[C@]1(C)OC2=O [DEHYDROALTENUENE A]
- Activity (Fusarium verticillioides): inactive
- Activity (Aspergillus flavus): inactive
- Activity (Candida albicans): inactive
- zone of inhibition at 100 µg/disc (Bacillus subtilis): 13 mm

SMILES: COc1cc(O)c2c(c1)C1=C[C@H](O)[C@@H](O)C[C@]1(C)OC2=O [ALTENUENE]
- zone of inhibition at 100 µg/disc (Staphylococcus aureus): 18 mm
- zone of inhibition at 100 µg/disc (Bacillus subtilis): 20 mm

SMILES: COc1cc(O)c2c(c1)[C@H]1C[C@@H](O)[C@@H](O)C[C@]1(C)OC2=O [DIHYDROALTENUENE A]
- Activity (Fusarium verticillioides): inactive
- Activity (Aspergillus flavus): inactive
- Activity (Candida albicans): inactive
- zone of inhibition at 100 µg/disc (Staphylococcus aureus): 14 mm
- zone of inhibition at 100 µg/disc (Bacillus subtilis): 50 mm

SMILES: COc1cc(O)c2c(c1)C1=C[C@@H](O)[C@@H](O)C[C@]1(C)OC2=O
- Activity (Bacillus subtilis): inactive
